# High-throughput results: PubChem BioAssay, The Scripps Research Institute Molecular Screening Center
# EBNA-1 inhibitor – blocks EBNA-1 binding to DNA. inhibition, % at 14.8 µM. AID 1950. EBNA-1 DNA binding, fluorescence polarization. hit rate 0.34% among 300,000; in the data active = inhibition above about 28%
# PP5 inh – PP5 (human) phosphatase inhibition. hit rate 0.18% among 320,000. purified PP5c, OMFP substrate fluorescence. inhibition, % at 6.7 µM. P53041;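 active = inhibition above the campaign's mean inhibition across all tested compounds plus 3 SD, cut at about 9.5% in these data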;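 note: 0% = DMSO only and 100% = 100 µM cantharidin control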
# Target sequence (P53041 whole entry, looked up): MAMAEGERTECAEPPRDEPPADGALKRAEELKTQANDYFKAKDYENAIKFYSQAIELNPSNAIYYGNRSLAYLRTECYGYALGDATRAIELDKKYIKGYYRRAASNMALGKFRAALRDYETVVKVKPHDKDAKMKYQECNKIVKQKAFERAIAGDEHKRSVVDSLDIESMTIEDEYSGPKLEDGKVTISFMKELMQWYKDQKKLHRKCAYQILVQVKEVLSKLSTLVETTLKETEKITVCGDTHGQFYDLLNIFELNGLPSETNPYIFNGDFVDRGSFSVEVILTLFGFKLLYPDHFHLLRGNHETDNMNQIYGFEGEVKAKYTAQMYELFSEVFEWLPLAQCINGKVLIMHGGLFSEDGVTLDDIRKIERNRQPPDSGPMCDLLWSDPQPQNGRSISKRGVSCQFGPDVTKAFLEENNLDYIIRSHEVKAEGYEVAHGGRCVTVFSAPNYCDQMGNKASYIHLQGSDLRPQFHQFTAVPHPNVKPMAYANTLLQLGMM
# PP1 counter – counter-screen for PP5 inhibitors: inhibitors of human PP1-alpha | P62136 | purified PP1alpha, OMFP fluorescence | inhibition, % at 6.7 µM | hit rate 0.9% among 320,000;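 active = inhibition above the mean inhibition of all tested compounds plus 3 SD, computed separately for each screening campaign, cut at about 15% in these data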
# core dimer inh – blocks dimerization of HCV core protein; TR-FRET GST/Flag-core106 dimerization, 1536-well; inhibition, % at 5 µM; hit rate 0.33% among 300,000; AID 1899;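 active = inhibition above the mean of all tested compounds plus 3 SD, set per screening campaign, cut at about 45% in these data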
#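 Assay system: Tagged HCV core106 pair (GST and Flag) | Buffer or medium: KF-containing HEPES buffer, pH 7.45, DTT, CHAPS, BSA | Also added: Eu donor and XL665 acceptor anti-tag antibodies | Dosing: One concentration, 5 µM, in 0.5% DMSO | Timing: 4 h at 22.5 °C | Technique: TR-FRET 671 and 617 nm emission | Repeats: Singlicate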
# ZTA counter – blocks Epstein-Barr virus ZTA, an EBNA-1 counter-screen; P03206; ZTA-DNA binding, fluorescence polarization; hit rate 0.15% among 320,000; inhibition, % at 11 µM; in the data active = inhibition above about 33%
# An asterisk follows results filed as active; · = no result shown; + = active, no number. Sampled rows, rich in hits. Any-hit rate of the full collection: about 1.7%.
SMILES,EBNA-1 inhibitor,PP5 inh,PP1 counter,core dimer inh,ZTA counter
COc1cc2c(cc1OC)C(COc1ccc([N+](=O)[O-])cc1)NCC2 (stereo not given),2.4,0.5,0.5,-0.5,14.5
CC(CCc1ccco1)NC(=O)CCc1nnc2ccc(NCc3ccccc3Cl)nn12 (stereo not given),-0.9,-0.1,13.5,16.9,-22.1
Cc1ccc(S(=O)(=O)c2nc(-c3cccs3)oc2NCCCN(C)C)cc1,-1.9,-3.4,1.9,3.5,-0.9
CCOC(=O)c1c(-c2ccc(C)o2)csc1NC(=O)COC(=O)c1ccc(NC(N)=O)cc1,-6.7,0.0,13.2,49.0*,32.7
Cc1ccc2c(c1)C(=O)C(=O)N2CCOc1ccccc1,8.5,-0.7,6.5,5.5,7.3
Cc1ccc(C)n1-c1cccc(C(=O)O)c1,26.7,1.4,14.4,-82.4,77.5*
COc1cccc(/C=N/NC(=O)c2nc(-c3ccccc3)cc(-c3ccccc3)n2)c1,-14.3,3.0,5.7,49.5*,3.4
O=C1c2ccccc2C(Nc2ccc3c(c2)OCO3)N1Cc1ccc2c(c1)OCO2 (stereo not given),-0.3,1.1,6.1,50.2*,-0.5
CC(C)(C)c1ccc(S(=O)(=O)N2CCCCC2)cc1,-5.0,1.6,-2.0,-2.0,-17.1
CCC(C)Nc1nc(-c2c[nH]c3ccccc23)cs1 (stereo not given),19.3,3.0,2.3,-3.7,54.9*
O=c1cc(CSc2nnnn2-c2ccccc2)nc2scc(-c3ccccc3)n12,8.0,1.7,5.8,60.0*,-8.6
CN(C)c1ccc(N/C=C/C(=O)C(C)(C)C)cc1,+,0.9,-0.5,-21.9,+
COc1ccc2[nH]c(O)c(N=NC(=O)c3ccc(NS(=O)(=O)c4cccs4)cc3)c2c1,·,0.5,16.7*,·,3.0
CC(=O)Nc1ccc(OS(=O)(=O)c2c(C)cc(C)cc2C)cc1,3.5,4.8,4.2,-0.9,-1.3
COc1cc(/C=N/NC(=O)c2cccc(NC(=O)c3ccccc3C)c2)ccc1O,7.5,3.4,2.3,1.1,-2.6
C=CCOC(=O)C1=C(C)NC(SCC(=O)Nc2nccs2)=C(C#N)C1c1cccs1 (stereo not given),7.5,2.8,11.3,49.0*,-13.7
O=C(Nc1ccc(N2CCOCC2)cc1)c1ccc(COc2ccccc2)cc1,-19.0,0.7,16.2*,11.2,6.2
CN(C)CCNc1c2c(nc3nnnn13)CCCC2,-6.5,2.5,1.5,-19.4,-25.2
O=C(Nc1nnc(C2CC2)s1)C1Cc2ccccc2CN1S(=O)(=O)c1cccs1 (stereo not given),1.8,-0.7,10.4,66.8*,3.4
Oc1cccc2ccc(/C=C/c3ccccc3Br)nc12,-14.5,3.0,16.3*,-4.4,-1.4
COC(=O)N/N=C/c1cc(Cl)cc(Cl)c1OCc1ccc(F)cc1,-3.5,-1.6,5.2,-1.2,-4.1
O=C(CCc1ccc(S(=O)(=O)NCc2ccccc2)cc1)NCC1CCCO1 (stereo not given),1.6,-1.5,-4.2,-2.8,-3.0
Nc1cccc2c(=O)c3ccccc3[nH]c12,-6.5,1.8,16.2*,-26.0,3.9
Cc1ccc(C(=O)C2=C(O)C(=O)N(Cc3cccnc3)C2c2ccc(Cl)c(Cl)c2)o1 (stereo not given),0.9,0.6,29.7*,-1.7,-25.5
CCCNC(=O)c1ccc(N2CCC3(CC2)CC(c2cccc(Br)c2)=NO3)c(NC(=O)c2ccccc2)c1,7.2,2.2,15.7*,4.7,0.5
SMILES,EBNA-1 inhibitor,PP5 inh,PP1 counter,core dimer inh,ZTA counter
CCN(CC)S(=O)(=O)c1ccc(C(=O)Nc2nnc(COC)o2)cc1,4.4,2.8,4.6,-3.5,8.5
Cc1cc(-c2csc(N)n2)c(C)n1-c1ccc(Cl)c(Cl)c1,6.8,-2.5,16.8*,38.2,-1.3
CCN(CC)S(=O)(=O)c1ccc(C(=O)Nc2nnc(-c3ccco3)o2)cc1,1.9,2.1,5.7,3.4,2.8
Cc1ccc(Cn2c(=N)c(C(=O)NCc3ccco3)cc3c(=O)n4ccccc4nc32)cc1,-5.8,4.6,15.7*,63.4*,-17.2
COc1cc([N+](=O)[O-])cc(/C=N/NC(=O)c2ccc(C)nc2)c1O,1.8,4.8,24.3*,-13.9,5.0
C1CCC(c2nn3c(-c4n[nH]c5c4CCC5)nnc3s2)CC1,5.2,1.5,1.3,50.9*,9.4
CC(=O)Nc1ccc(NC(=O)c2ccc(-c3ccc([N+](=O)[O-])cc3)o2)cc1,-3.8,0.8,16.4*,20.7,-16.4
Cc1nc2nc(SCC(=O)O)nn2c(C)c1Cc1ccccc1Cl,-4.0,0.6,2.7,2.0,7.9
COc1cccc(=O)c2c(C)n(-c3cc(C)cc(C)c3)c(C)c12,0.1,2.6,4.6,19.0,4.1
C#Cc1ccc([C@@H]2C=C(C(=O)NCc3ccccc3)O[C@H](OCc3ccc(CO)cc3)C2)cc1,18.8,1.9,3.1,47.1*,-3.0
Cc1cc(C(=O)COC(=O)c2ccc(NC(=O)CC#N)cc2)c(C)n1CCc1ccc(F)cc1,·,1.6,10.7,·,1.0
O=C(/C=C/c1c[nH]c2ccccc12)c1cccc2ccccc12,-3.4,-1.5,-0.9,5.1,-5.7
CC(=O)Nc1ccc(-c2ccc3nnc(C)n3n2)cc1,5.1,-2.2,-1.4,0.6,10.3
COc1cccc(C(=O)Nc2ccc3c(c2)C(=O)c2ccccc2C3=O)c1,12.8,2.3,32.7*,1.7,3.1
Cc1ccc(-c2cc(C(=O)Nc3ccccc3C)c3ccccc3n2)o1,2.9,-0.7,5.2,64.1*,5.6
CC(C)OC(=O)CSc1nnc2c(n1)[nH]c1ccc(F)cc12,9.5,-0.4,-0.2,-0.3,-2.5
CCN(CC)c1ccc(NC(=O)COC(=O)/C=C/c2nc3ccccc3s2)cc1,-2.0,1.3,15.3*,9.8,-13.5
CCN(CC)S(=O)(=O)c1cc(OC)c(Cl)cc1OC,-2.9,-0.9,1.3,1.5,-8.7
O=c1oc2ccccc2nc1/C=C(O)/C=C\c1ccccc1,-9.2,0.6,4.5,50.2*,-24.2
COc1cc(/C=N/NC(=O)c2cc(-c3cccn3C)n[nH]2)cc(OC)c1OC,4.0,1.9,-1.4,-1.6,-10.2
O=C(Cc1ccc(S(=O)(=O)N2CCOCC2)s1)Nc1cc(C(F)(F)F)ccc1N1CCCC1,3.4,1.8,0.2,7.7,-2.4
Cc1ccc(N2C(=O)CC3(CC4C=CC3C4)C2=O)cc1 (stereo not given),4.8,1.4,0.1,-5.0,-9.0
CCN(Cc1nc2ccccc2c(=O)[nH]1)C(=O)c1cc2c(s1)CCCCC2,·,1.9,3.7,·,-5.7
COc1ccc(Cl)cc1C(=O)NC(=S)Nc1nc(C)cc(C)n1,4.2,-1.7,-0.2,2.4,6.8
CCC(c1nnnn1C1CCCC1)N1CCC(C(N)=O)CC1 (stereo not given),-22.9,-1.2,-0.7,2.9,-9.9
SMILES,EBNA-1 inhibitor,PP5 inh,PP1 counter,core dimer inh,ZTA counter
NNC(=O)CNC(=O)CNS(=O)(=O)c1ccccc1,-24.8,3.5,-7.2,3.2,-16.7
O=S(=O)(c1cccs1)n1cccn1,6.5,2.5,-3.9,-5.0,2.3
O=C(Nc1nc2ccc(F)cc2s1)C1CCN(S(=O)(=O)c2cc([N+](=O)[O-])ccc2Cl)CC1,-0.9,-0.2,3.8,46.5*,-6.9
CCc1c(C)sc2nc3c(C(=O)N4CCOCC4)cc(C(=O)c4cc(F)ccc4O)cn3c(=O)c12,-7.2,1.1,0.3,3.7,-25.6
C=C(C)c1cccc(C(C)(C)NC(=O)NC2CC(C)(C)NC(C)(C)C2)c1,-3.6,3.3,-5.5,-2.9,6.4
O=C(c1cc2ccccc2o1)N(Cc1nnc(-c2ccccc2Cl)o1)C1CC1,-0.1,-1.1,15.3*,1.3,-9.4
